# Results published in article PMC3288656 (Biochemical pharmacology, 2012).
# Where “and” joins values, the source holds several entries; their conditions need not be identical. Equal entries are not always repeated. Marks after values point to notes of the source that are not given here.
# Columns and labels:
# CB1Rs [1] = target: T1, CB1Rs (Mus musculus, UniProt P47746); test: [35S]GTPγS binding assay; assay type: biochemical; conditions: for intrinsic activity at CB1Rs: conclusion from [35S]GTPγS binding data; for [35S]GTPγS Binding Emax: concentration-effect curves, mouse brain homogenates, n=3–4
# [2] = test system: core body temperature (hypothermia); test: Cannabinoid tetrad: core body temperature by biotelemetry; assay type: in vivo, NIH Swiss mice; conditions: for minimum core body temperature recorded / time to maximal core body temperature reduction (Tmax): 10 mg/kg, i.p.
# locomotor activity = test: Cannabinoid tetrad: locomotor activity by biotelemetry; assay type: in vivo, NIH Swiss mice; conditions: for locomotor activity: mice
# Outline: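 Abdominal biotelemetry probes were implanted in male NIH Swiss mice under ketamine 100 mg/kg plus xylazine 10 mg/kg i.p., with at least 7 days recovery. Mice were housed singly, acclimated at least 2 h, and gave at least 1 h of baseline. They were then dosed i.p. in 1:1:18 ethanol:emulphor:saline (10 mL/kg) and moved to a fresh-bedding cage. Activity was logged every 5 min for at least 10 h. Groups of 5 or 6.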
# analgesia (tail flick) = test: Cannabinoid tetrad: analgesia, tail-flick latency; assay type: in vivo, NIH Swiss mice
# Outline: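 Male NIH Swiss mice (~25–30 g, drug-naïve, groups of 5 or 6) received i.p. test compound in ethanol:emulphor:saline 1:1:18 at 10 mL/kg. Radiant-heat tail flick used sensitivity 150 and light intensity 369, calibrated so untreated mice respond in 2–4 s, with a 10 s cutoff. The photobeam break stopped the timer. One trial per mouse at 0, 10, 30 and 60 min post-dose.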
# catalepsy = test: Cannabinoid tetrad: catalepsy, horizontal bar test; assay type: in vivo, NIH Swiss mice
# Outline: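 Catalepsy was measured as time on a horizontal bar in male NIH Swiss mice (groups of 5 or 6, drug-naïve). Dosing was i.p. in 1:1:18 ethanol:emulphor:saline (10 mL/kg). The steel bar was 0.5 cm in diameter and sat 4.0 cm above a platform. Forelimbs went on the bar and hindlimbs on the platform in a rearing posture. Timing ran until both paws left the bar, maximum 30 s. Single trial per time point at 0, 10, 30 and 60 min.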
# CB1Rs [3] = target: T1, CB1Rs; test: Competition receptor binding with [3H]CP-55,940 in mouse brain homogenates
# [4] = M4 10 mg/kg i.p. + JWH-018 3 mg/kg i.p. vs JWH-018 alone
# [5] = JWH-018 3 mg/kg i.p. alone, mice
# [6] = drug 1 μM co-incubated with CB1R antagonist O-2050 1 μM
# [7] = drug 10 μM (receptor-saturating)
# [8] = 10 mg/kg, i.p., relative to vehicle
# T1 sequence (P47746 whole entry): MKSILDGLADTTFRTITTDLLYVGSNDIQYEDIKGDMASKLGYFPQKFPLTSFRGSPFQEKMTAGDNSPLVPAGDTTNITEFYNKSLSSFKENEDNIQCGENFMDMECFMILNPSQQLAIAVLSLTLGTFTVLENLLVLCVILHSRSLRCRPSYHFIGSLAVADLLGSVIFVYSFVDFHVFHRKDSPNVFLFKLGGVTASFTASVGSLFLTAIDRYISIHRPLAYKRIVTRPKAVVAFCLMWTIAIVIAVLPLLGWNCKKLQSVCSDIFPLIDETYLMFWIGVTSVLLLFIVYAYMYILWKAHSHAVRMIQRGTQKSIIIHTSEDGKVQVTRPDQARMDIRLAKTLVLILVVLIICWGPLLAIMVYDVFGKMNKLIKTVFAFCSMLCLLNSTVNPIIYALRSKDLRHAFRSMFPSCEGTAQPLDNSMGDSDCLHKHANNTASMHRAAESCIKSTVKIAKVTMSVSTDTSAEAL
compound,measurement,setting,value
CCCCn1cc(C(=O)c2cccc3ccccc23)c2cccc(O)c21 [M4],antagonism of CB1R agonists and inverse agonists in [35S]GTPγS binding,"CB1Rs [1]; M4 10 μM with 100 nM CP, 1 μM JWH-018, 500 nM JWH-073, 10 μM Rimonabant or AM251",significantly antagonized
same,Schild plot slope,CB1Rs [1]; M4 against JWH-018,0.97
same,effect on basal [35S]GTPγS binding,"CB1Rs [1]; M4 alone, 0.1 nM to 10 μM",neither significantly increased
same,intrinsic activity at CB1Rs,CB1Rs [1],lacks significant intrinsic activity
same,"JWH-018-induced hypothermia, area under the curve 0–500 minutes","[2]; M4 10 mg/kg i.p. + JWH-018 3 mg/kg i.p. vs JWH-018 alone, n=5",significantly attenuated hypothermia
same,change in body temperature,"[2]; M4 10 mg/kg i.p. alone, mice",no significant change in body temperature
same,"core body temperature minimum, JWH-018-induced hypothermia with M4","[2]; M4 10 mg/kg i.p. co-administered with JWH-018 3 mg/kg i.p., mice",33.09 +/− 0.70 °C
same,antagonism of JWH-018-induced locomotor suppression,locomotor activity; [4],no difference
same,antagonism of JWH-018-induced analgesia,analgesia (tail flick); [4],no difference
same,antagonism of JWH-018-induced catalepsy,catalepsy; [4],no difference
"CCCCCn1cc(C(=O)c2cccc3ccccc23)c2ccccc21 [JWH-018, reference compound]",EC50,"CB1Rs [1]; read-out: EC50 for G-protein activation, JWH-018 alone",8 nM
same,maximal decrease in core body temperature to,[2]; [5],30.28 +/− 0.71 °C
same,locomotor activity,locomotor activity; JWH-018 3 mg/kg i.p. alone,locomotor suppression
same,analgesia (tail flick assay),analgesia (tail flick); [5],robust analgesia
same,catalepsy,catalepsy; [5],catalepsy
CCCCn1cc(C(=O)c2cccc3ccccc23)c2ccc(O)cc21 [M3],Ki,"CB1Rs [3]; read-out: CB1R affinity (Ki), displacement of [3H]CP-55,940, mouse brain homogenates, n=4",1280 ± 470 nM
same,intrinsic activity at CB1Rs,CB1Rs [1],partial agonist activity
same,[35S]GTPγS Binding,CB1Rs [1]; drug 1 μM,0.04 ± 0.00 pmol/mg
same,[35S]GTPγS Binding + O-2050 (1 μM),CB1Rs [1]; [6],0.02 ± 0.01 pmol/mg
same,[35S]GTPγS Binding,CB1Rs [1]; [7],"0.11 ± 0.02 pmole/mg and 0.11 ± 0.02 ^a, ^b pmole/mg"
"O=C(O)CCCn1cc(C(=O)c2cccc3ccccc23)c2ccccc21 [M6, 4-(3-(1-naphthoyl)-1H-indole-1-yl)-1-butanoic acid]","displacement of [3H]CP-55,940 specific binding","CB1Rs [3]; concentrations as high as 10 μM, n=3",less than 10%
"CCCCCCC(C)(C)c1ccc([C@@H]2C[C@H](O)CC[C@H]2CCCO)c(O)c1 [CP-55,940, reference compound]",[35S]GTPγS Binding Emax,CB1Rs [1],0.26 ± 0.01 ^a pmole/mg
same,intrinsic activity at CB1Rs,CB1Rs [1],full CB1R agonists
same,[35S]GTPγS Binding,CB1Rs [1]; drug 100 nM,0.20 ± 0.04 pmol/mg
same,[35S]GTPγS Binding + O-2050 (1 μM),CB1Rs [1]; drug 100 nM co-incubated with CB1R antagonist O-2050 1 μM,0.06 ± 0.03 pmol/mg
same,[35S]GTPγS Binding,CB1Rs [1]; [7],"0.32 ± 0.02 pmole/mg and 0.32 ± 0.02 ^c, pmole/mg"
CCCCn1cc(C(=O)c2cccc3ccccc23)c2c(O)cccc21 [M1],[35S]GTPγS Binding Emax,CB1Rs [1],0.14 ± 0.01 ^b pmole/mg
same,intrinsic activity at CB1Rs,CB1Rs [1],partial agonist activity
same,[35S]GTPγS Binding,CB1Rs [1]; drug 1 μM,0.17 ± 0.01 pmol/mg
same,[35S]GTPγS Binding + O-2050 (1 μM),CB1Rs [1]; [6],0.07 ± 0.01 pmol/mg
same,[35S]GTPγS Binding,CB1Rs [1]; [7],0.14 ± 0.01 pmole/mg and 0.14 ± 0.01 ^a pmole/mg
same,minimum core body temperature recorded,[2]; mice,30.32 ± 0.66 °C
same,time to maximal core body temperature reduction (Tmax),[2]; mice,58.00 ± 4.64 min
same,locomotor activity,locomotor activity; [8],reduction of locomotor activity similar to that observed with administration of JWH-073
"CCCCn1cc(C(=O)c2cccc3ccccc23)c2ccccc21 [JWH-073, (1-butyl-1H-indole-3-yl)-1-naphthalenyl-methanone, reference compound]",[35S]GTPγS Binding Emax,CB1Rs [1],0.27 ± 0.01 ^a pmole/mg
same,intrinsic activity at CB1Rs,CB1Rs [1],full CB1R agonists
same,[35S]GTPγS Binding,CB1Rs [1]; drug 1 μM,0.27 ± 0.04 pmol/mg
same,[35S]GTPγS Binding + O-2050 (1 μM),CB1Rs [1]; [6],0.07 ± 0.02 pmol/mg
same,[35S]GTPγS Binding,CB1Rs [1]; [7],0.28 ± 0.03 pmole/mg and 0.28 ± 0.03 ^c pmole/mg
same,minimum core body temperature recorded,[2]; mice,29.74 ± 1.44 °C
same,time to maximal core body temperature reduction (Tmax),[2]; mice,54.17 ± 5.23 min
same,locomotor activity,locomotor activity; [8],locomotor suppression
"O=C(c1cccc2ccccc12)c1cn(CCCCO)c2ccccc12 [M5, 1-(4-hydroxybutyl-1H-indole-3-yl)(naphthalen-1-yl)-methanone]",intrinsic activity at CB1Rs,CB1Rs [1],partial agonist activity
same,[35S]GTPγS Binding,CB1Rs [1]; drug 1 μM,0.12 ± 0.00 pmol/mg
same,[35S]GTPγS Binding + O-2050 (1 μM),CB1Rs [1]; [6],0.05 ± 0.01 pmol/mg
same,[35S]GTPγS Binding,CB1Rs [1]; [7],0.16 ± 0.02 pmole/mg and 0.16 ± 0.02 ^a pmole/mg
